Experimental data reported in ChEMBL document CHEMBL1129260, “Evaluation of the stability and animal biodistribution of gadolinium (III) benzylamine-derivatized diethylenetriaminepentaacetic acid” (J Med Chem, 1996).

Assays:
Rattus norvegicus [1] = species on record: Rattus norvegicus; test: Biodistribution of In-LDTA (conjugated with mannoseBSA) protein using [111In]- in mature female Sprague-Dawley rat bone after injecting for 48 hour.; type: ADME, organism-based, Bone element; conditions: in vivo
How it was run: (§1)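 SCN-LDTPA was coupled (pH 9 bicine, 24 h, RT) to BSA, mannosylated BSA or galactosylated BSA and FPLC-purified. The conjugate (400 μg) was labeled with 340 μCi 111In acetate at pH 5.5 for 45 min and gel-filtered. Mature female Sprague-Dawley rats received 19 μg of conjugate; four rats per time point. Blood, liver, bone, kidney and colon were taken and reported as %ID/organ.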

Rattus norvegicus [2] = species on record: Rattus norvegicus; test: Biodistribution of Gd-DTA (conjugated with BSA)protein using [153Gd]- in mature female Sprague-Dawley rat bone marrow after injecting for 48 hour.; conditions: in vivo
Rattus norvegicus [3] = species on record: Rattus norvegicus; test: Biodistribution of In-LDTA (conjugated with BSA) protein using [111In]- in mature female Sprague-Dawley rat liver after injecting for 4 hour.; type: ADME, organism-based; conditions: in vivo; how it was run: as §1
Rattus norvegicus [4] = species on record: Rattus norvegicus; test: Biodistribution of Gd-LDTA (conjugated with galactose BSA) protein using [111In]- in mature female Sprague-Dawley rat bone after injecting for 96 hour.; type: ADME, organism-based, Bone element; conditions: in vivo
Rattus norvegicus [5] = species on record: Rattus norvegicus; test: Biodistribution of Gd-DTA (conjugated with BSA)protein using [111In]- in mature female Sprague-Dawley rat bone marrow after injecting for 1 hour.; type: ADME, organism-based; conditions: in vivo
Rattus norvegicus [6] = species on record: Rattus norvegicus; test: Biodistribution of In-LDTA (conjugated with mannoseBSA) protein using [111In]- in mature female Sprague-Dawley rat bone after injecting for 4 hour.; type: ADME, organism-based, Bone element; conditions: in vivo; how it was run: as §1
Rattus norvegicus [7] = species on record: Rattus norvegicus; test: Biodistribution of Gd-LDTA (conjugated with galactose BSA) protein using [111In]- in mature female Sprague-Dawley rat blood after injecting for 4 hour.; type: ADME, organism-based; conditions: in vivo
How it was run: (§2)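 Conjugate of SCN-LDTPA with BSA, mannosylated BSA or galactosylated BSA (10 equiv chelate, pH 9 bicine, RT 24 h; FPLC-purified) was labelled with 340 μCi 111In acetate at pH 5.5 for 45 min. It was then gel-filtered (Biospin-6) and checked for purity by FPLC. Mature female Sprague-Dawley rats received 19 μg of conjugate. Four rats per time point (1, 4, 24, 48 h) were killed; blood, liver, bone, kidney and colon were taken and %ID/organ was calculated.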

Rattus norvegicus [8] = species on record: Rattus norvegicus; test: Biodistribution of Gd-LDTA (conjugated with mannose BSA) protein using [111In]- in mature female Sprague-Dawley rat bone after injecting for 1 hour.; type: ADME, organism-based, Bone element; conditions: in vivo; how it was run: as §2
Rattus norvegicus [9] = species on record: Rattus norvegicus; test: Biodistribution of In-LDTA (conjugated with galactose BSA)protein using [111In]- in mature female Sprague-Dawley rat blood after injecting for 4 hour.; type: ADME, organism-based; conditions: in vivo; how it was run: as §1
[10] = Gadolinium(III) stability constants (log K value) for the compound polyamino carboxylate derivative; type: physicochemical; conditions: 0.1 M KCl
How it was run: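 Potentiometric titration under argon at 25.00(5) °C in 0.100 M KCl, meter calibrated to read -log [H+] with dilute standard HCl. LDTPA with an equimolar amount of GdCl3 titrated with CO2-free 0.0999 M KOH, added in 0.100 mL aliquots, up to pH 11. Ligand protonation constants came from a parallel titration without metal. Constants were computed from the titration data.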

Rattus norvegicus [11] = species on record: Rattus norvegicus; test: Biodistribution of Gd-LDTA (conjugated with mannose BSA) protein using [111In]- in mature female Sprague-Dawley rat colon after injecting for 24 hour.; type: ADME, organism-based; conditions: in vivo; how it was run: as §2
Rattus norvegicus [12] = species on record: Rattus norvegicus; test: Biodistribution of Gd-LDTA (conjugated with mannose BSA) protein using [111In]- in mature female Sprague-Dawley rat liver after injecting for 1 hour.; type: ADME, organism-based; conditions: in vivo
Rattus norvegicus [13] = species on record: Rattus norvegicus; test: Biodistribution of In-LDTA (conjugated with galactose BSA)protein using [111In]- in mature female Sprague-Dawley rat liver after injecting for 1 hour.; type: ADME, organism-based; conditions: in vivo; how it was run: as §1
Rattus norvegicus [14] = species on record: Rattus norvegicus; test: Biodistribution of Gd-LDTA (conjugated with galactose BSA) protein using [111In]- in mature female Sprague-Dawley rat colon after injecting for 24 hour.; type: ADME, organism-based; conditions: in vivo; how it was run: as §2
Rattus norvegicus [15] = species on record: Rattus norvegicus; test: Biodistribution of In-LDTA (conjugated with galactose BSA)protein using [111In]- in mature female Sprague-Dawley rat colon after injecting for 4 hour.; type: ADME, organism-based; conditions: in vivo; how it was run: as §1
Rattus norvegicus [16] = species on record: Rattus norvegicus; test: Biodistribution of In-LDTA (conjugated with BSA) protein using [111In]- in mature female Sprague-Dawley rat blood after injecting for 24 hour.; type: ADME, organism-based; conditions: in vivo; how it was run: as §1
Rattus norvegicus [17] = species on record: Rattus norvegicus; test: Biodistribution of In-LDTA (conjugated with BSA)protein using [111In]- in mature female Sprague-Dawley rat colon after injecting for 24 hour.; type: ADME, organism-based; conditions: in vivo; how it was run: as §1
Rattus norvegicus [18] = species on record: Rattus norvegicus; test: Biodistribution of Gd-LDTA (conjugated with galactose BSA) protein using [111In]- in mature female Sprague-Dawley rat bone marrow after injecting for 48 hour.; type: ADME, organism-based; conditions: in vivo
Rattus norvegicus [19] = species on record: Rattus norvegicus; test: Biodistribution of Gd-DTA (conjugated with BSA)protein using [111In]- in mature female Sprague-Dawley rat colon after injecting for 1 hour.; type: ADME, organism-based; conditions: in vivo; how it was run: as §2
Rattus norvegicus [20] = species on record: Rattus norvegicus; test: Biodistribution of Gd-LDTA (conjugated with mannose BSA) protein using [111In]- in mature female Sprague-Dawley rat liver after injecting for 48 hour.; type: ADME, organism-based; conditions: in vivo
Rattus norvegicus [21] = species on record: Rattus norvegicus; test: Biodistribution of In-LDTA (conjugated with BSA) protein using [111In]- in mature female Sprague-Dawley rat blood after injecting for 4 hour.; type: ADME, organism-based; conditions: in vivo; how it was run: as §1
Rattus norvegicus [22] = species on record: Rattus norvegicus; test: Biodistribution of Gd-LDTA (conjugated with mannose BSA) protein using [111In]- in mature female Sprague-Dawley rat bone after injecting for 4 hour.; type: ADME, organism-based, Bone element; conditions: in vivo; how it was run: as §2
Rattus norvegicus [23] = species on record: Rattus norvegicus; test: Biodistribution of Gd-LDTA (conjugated with galactose BSA) protein using [111In]- in mature female Sprague-Dawley rat liver after injecting for 1 hour.; type: ADME, organism-based; conditions: in vivo; how it was run: as §2
Rattus norvegicus [24] = species on record: Rattus norvegicus; test: Biodistribution of Gd-DTA (conjugated with BSA)protein using [111In]- in mature female Sprague-Dawley rat bone after injecting for 4 hour.; type: ADME, organism-based, Bone element; conditions: in vivo; how it was run: as §2
Rattus norvegicus [25] = species on record: Rattus norvegicus; test: Biodistribution of Gd-LDTA (conjugated with galactose BSA) protein using [111In]- in mature female Sprague-Dawley rat bone marrow after injecting for 1 hour.; type: ADME, organism-based; conditions: in vivo
Rattus norvegicus [26] = species on record: Rattus norvegicus; test: Biodistribution of Gd-DTA (conjugated with BSA)protein using [111In]- in mature female Sprague-Dawley rat bone after injecting for 1 hour.; type: ADME, organism-based, Bone element; conditions: in vivo; how it was run: as §2
Rattus norvegicus [27] = species on record: Rattus norvegicus; test: Biodistribution of Gd-LDTA (conjugated with galactose BSA) protein using [111In]- in mature female Sprague-Dawley rat liver after injecting for 4 hour.; type: ADME, organism-based; conditions: in vivo; how it was run: as §2
Rattus norvegicus [28] = species on record: Rattus norvegicus; test: Biodistribution of In-LDTA (conjugated with galactose BSA)protein using [111In]- in mature female Sprague-Dawley rat liver after injecting for 24 hour.; type: ADME, organism-based; conditions: in vivo; how it was run: as §1
Rattus norvegicus [29] = species on record: Rattus norvegicus; test: Biodistribution of In-LDTA (conjugated with mannoseBSA) protein using [111In]- in mature female Sprague-Dawley rat bone after injecting for 1 hour.; type: ADME, organism-based, Bone element; conditions: in vivo; how it was run: as §1
Rattus norvegicus [30] = species on record: Rattus norvegicus; test: Biodistribution of Gd-LDTA (conjugated with galactose BSA) protein using [111In]- in mature female Sprague-Dawley rat kidney after injecting for 1 hour.; type: ADME, organism-based; conditions: in vivo; how it was run: as §2

Work on `Nc1ccc(CC(C(=O)O)N(CCN(CC(=O)O)CC(=O)O)CCN(CC(=O)O)CC(=O)O)cc1` (stereo not given) yielded an ID/organ (Rattus norvegicus [1]) of 9.84%, an ID/organ (Rattus norvegicus [2]) of 2.46% and an ID/organ (Rattus norvegicus [3]) of 17%. The ID/organ (Rattus norvegicus [4]) was 9.55%, the ID/organ (Rattus norvegicus [5]) was 1.19% and the ID/organ (Rattus norvegicus [6]) was 10.1%. The ID/organ (Rattus norvegicus [7]) was 0.045%, the ID/organ (Rattus norvegicus [8]) was 15.6% and the ID/organ (Rattus norvegicus [9]) was 0.0462%. The “Log K” value [10] was 22, the ID/organ (Rattus norvegicus [11]) was 0.403% and the ID/organ (Rattus norvegicus [12]) was 70.2%. It also gave an ID/organ (Rattus norvegicus [13]) of 99.7%, an ID/organ (Rattus norvegicus [14]) of 6.07% and an ID/organ (Rattus norvegicus [15]) of 4.8%. The ID/organ (Rattus norvegicus [16]) was 10.8%, the ID/organ (Rattus norvegicus [17]) was 9.4% and the ID/organ (Rattus norvegicus [18]) was 0.061%. It also gave an ID/organ (Rattus norvegicus [19]) of 0.952%, an ID/organ (Rattus norvegicus [20]) of 35% and an ID/organ (Rattus norvegicus [21]) of 53.8%. For the same molecule, the ID/organ (Rattus norvegicus [22]) was 16.4%, the ID/organ (Rattus norvegicus [23]) was 91.3% and the ID/organ (Rattus norvegicus [24]) was 22.3%. It also gave an ID/organ (Rattus norvegicus [25]) of 0.031%, an ID/organ (Rattus norvegicus [26]) of 18.1% and an ID/organ (Rattus norvegicus [27]) of 86.1%. The ID/organ (Rattus norvegicus [28]) was 65.4%, the ID/organ (Rattus norvegicus [29]) was 10.5% and the ID/organ (Rattus norvegicus [30]) was 0.114%.
